According to ChEMBL document CHEMBL5335782, “Discovery of new imidazotetrazinones with potential to overcome tumor resistance” (Eur J Med Chem, 2023):
One block for each compound: values may come before it. Active and inactive are the calls of the source. The calls are words filed in the database; no cut-off is given here.

Experiments:
HCT-116 [1] = assay: Antiproliferative activity against MMR-deficient human HCT-116 cells assessed as inhibition of cell growth measured after […] by MTT assay; assay type: functional
Method in brief: (§1)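 Cells seeded at 6.5×10^2/well, left overnight, then exposed to vehicle or agent (n = 4-8; final 0.5–1000 μM; DMSO stocks of 50 or 10 mM diluted in medium). MTT read at time of addition and after 6 days at 37 °C, 5% CO₂. MTT 0.4 mg/mL for 4 h, formazan taken up in DMSO, A550. GI50 from non-linear regression; mean ± SD of >3 experiments.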

[2] = Antiproliferative activity against human U373V cells assessed as inhibition of cell growth measured […] by MTT assay; assay type: functional; method in brief: as §1
[3] = Antiproliferative activity against MGMT-expressing human U373M cells assessed as inhibition of cell growth measured after […] by MTT assay; assay type: functional; method in brief: as §1
[4] = Intrinsic clearance in rat liver microsomes in presence of NADPH; assay type: ADME, Microsome; conditions: read-out: CLH
[5] = Induction of cell cycle arrest in human U373V cells assessed as accumulation of cells at pre-G1 phase at 100 uM measured after 120 hrs by propidium iodide staining based flow cytometry (reference value: 1%); assay type: functional
[6] = Half life of the compound in phosphate buffered saline at pH 6.8 by LC-MS analysis; assay type: physicochemical
Method in brief: (§2)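 Half-life in phosphate buffers at pH 5, 6.8 or 7.4 followed by LC-MS; mean of two independent experiments.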

HCT-116 [7] = assay: Induction of cell cycle arrest in MMR-deficient human HCT-116 cells at 100 uM measured after 120 hrs by propidium iodide staining based flow cytometry; assay type: functional
[8] = Permeability of the compound measured after 6 hrs by PAMPA assay; assay type: ADME; conditions: read-out: permeability
Method in brief: (§3)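 PAMPA passive-diffusion assay run as contract research under the provider's protocols, with control compounds. After 6 h incubation, permeability (Pe) and percentage recovery determined.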

[9] = Apparent elimination half life in human
[10] = Half life in rat plasma; assay type: ADME, cell-free
[11] = Half life of the compound in phosphate buffered saline at pH 5.5 by 1H NMR spectroscopic analysis; assay type: physicochemical
Method in brief: (§4)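 Half-life followed by ¹H NMR spectroscopy in phosphate buffers at pH 7.4 or 5.5.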

U373V [12] = assay: Induction of cell cycle arrest in human U373V cells assessed as accumulation of cells at G2/M phase at 100 uM measured after 120 hrs by propidium iodide staining based flow cytometry; assay type: functional
U373M = assay: Induction of cell cycle arrest in MGMT-expressing human U373M cells at 100 uM measured after 120 hrs by propidium iodide staining based flow cytometry; assay type: functional
[13] = Intrinsic clearance in human liver microsomes in presence of NADPH; assay type: ADME, Microsome; conditions: read-out: CLH
[14] = Half life in human liver microsomes in absence of NADPH; assay type: ADME, Microsome
[15] = Apparent elimination half life in human plasma
[16] = Intrinsic clearance in human liver microsomes in absence of NADPH; assay type: ADME, Microsome; conditions: read-out: CLH
[17] = Half life of the compound in phosphate buffered saline at pH 7.4 by 1H NMR spectroscopic analysis; assay type: physicochemical; method in brief: as §4
[18] = Permeability of the compound assessed as drug recovery measured after 6 hrs by PAMPA assay; assay type: ADME; conditions: read-out: Drug recovery; method in brief: as §3
[19] = Half life in rat liver microsomes in presence of NADPH; assay type: ADME, Microsome
[20] = Half life in human plasma; assay type: ADME, cell-free
[21] = Half life of the compound in phosphate buffered saline at pH 7.4 by LC-MS analysis; assay type: physicochemical; method in brief: as §2
[22] = Intrinsic clearance in rat liver microsomes in absence of NADPH; assay type: ADME, Microsome; conditions: read-out: CLH
[23] = Half life in rat liver microsomes in absence of NADPH; assay type: ADME, Microsome
[24] = Half life in human liver microsomes in presence of NADPH; assay type: ADME, Microsome
[25] = Selectivity ratio of GI50 for cytotoxicity against human MRC5 cells to GI50 for antiproliferative activity against MMR-deficient human HCT-116 cells; assay type: toxicity, cell-based; conditions: MRC5 cells versus MMR-deficient HCT-116 cells, read-out: RatioGI50
[26] = Ratio of permeability across dog MDCK cells transfected with MDR1 to permeability across wild type dog MDCK cells; assay type: ADME, cell-based, Canis lupus familiaris
U373V [27] = assay: Inhibition of cell colony formation in human U373V cells at 20 to 50 uM incubated for 24 hrs followed by drug removal and incubation in medium for 14 days; assay type: functional, cell-based; conditions: dose 20-50 µM
Method in brief: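 Clonogenic survival: exponentially growing cells seeded in triplicate at 400 cells/well, attached overnight, then exposed for 24 h to 0, 2, 20 or 50 μM agent. Medium then replaced with drug-free medium for 14 days, or until control colonies held ≥50 cells. Colonies fixed in cold methanol, stained with 0.5% methylene blue, counted, and expressed relative to control. 2–3 experiments.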

[28] = Half life of the compound in phosphate buffered saline at pH 5 by LC-MS analysis; assay type: physicochemical; method in brief: as §2
[29] = Cytotoxicity against human MRC5 cells assessed as inhibition of cell growth measured after 7 days by MTT assay; assay type: toxicity, cell-based; conditions: time 7 day; method in brief: as §1
[30] = Stability of the compound in phosphate buffered saline at pH 5.5 by 1H NMR spectroscopy; assay type: physicochemical; conditions: buffer; method in brief: as §4
[31] = Stability of the compound in phosphate buffered saline at pH 7.4 by 1H NMR spectroscopy; assay type: physicochemical; conditions: buffer; method in brief: as §4

SMILES: Cn1nnc2c(C(N)=O)ncn2c1=O [TEMOZOLOMIDE]
microsomal CLint [4]: < 1 µL/min/mg | Activity [5]: 9% | half-life [6]: 4.02 h | Activity (HCT-116 [7]): inactive | Papp at 6 h [8]: 0.63 ×10⁻⁶ cm/s | half-life [9]: 1.8 h | half-life [10]: 0.298 h | half-life [11]: > 100 h | Activity (U373V [12]): Active | Activity (U373M): inactive | microsomal CLint [13]: 27.3 µL/min/mg | half-life [14]: 1 h | t1/2 [15]: 0.25 h | microsomal CLint [16]: 23 µL/min/mg | half-life [17]: 1.53 h | recovery at 6 h [18]: 65.3% | half-life [19]: > 8 h | GI50 (HCT-116 [1]): 291 µM | half-life [20]: 0.33 h | half-life [21]: 2.47 h | microsomal CLint [22]: < 1 µL/min/mg | half-life [23]: > 8 h | half-life [24]: 0.848 h | GI50 [2]: 51.9 µM | selectivity ratio [25]: 1.4 | Ratio [26]: 3.21 | inhibition (U373V [27]): Active | half-life [28]: > 8 h | GI50 [3]: 302 µM

SMILES: C#CCn1nnc2c(-c3nc(C(C)(C)C)cs3)ncn2c1=O
GI50 (HCT-116 [1]): 25.1 µM | GI50 [2]: 27.3 µM | GI50 [3]: 19.2 µM

SMILES: C#CCn1nnc2c(-c3nc(C(F)(F)F)cs3)ncn2c1=O
GI50 (HCT-116 [1]): 21.5 µM | GI50 [2]: 28.2 µM | GI50 [3]: 25.4 µM

SMILES: C#CCn1nnc2c(-c3nc(-c4ccncc4)cs3)ncn2c1=O
GI50 (HCT-116 [1]): 29 µM | GI50 [2]: 23.5 µM | GI50 [3]: 25.1 µM

Now those with a lower GI50 (HCT-116 [1]), led by results:

GI50 (HCT-116 [1]): 19.2 µM
SMILES: C#CCn1nnc2c(-c3nc(C4CCCC4)cs3)ncn2c1=O
GI50 [2]: 23.7 µM | GI50 [3]: 11.8 µM

GI50 (HCT-116 [1]): 17.8 µM
SMILES: C#CCn1nnc2c(-c3nc(CO)cs3)ncn2c1=O
GI50 [2]: 24.4 µM | GI50 [3]: 14.8 µM

GI50 (HCT-116 [1]): 20.3 µM
SMILES: C#CCn1nnc2c(-c3nc(C4CCC4)cs3)ncn2c1=O
GI50 [2]: 24.2 µM | GI50 [3]: 25.5 µM

microsomal CLint [4]: 68.5 µL/min/mg | half-life [6]: 3.57 h | Papp at 6 h [8]: 3.68 ×10⁻⁶ cm/s | half-life [10]: 0.059 h | half-life [11]: 0.12 h | microsomal CLint [13]: 97.8 µL/min/mg | half-life [14]: 1.27 h | microsomal CLint [16]: 18.6 µL/min/mg | half-life [17]: 1.47 h | recovery at 6 h [18]: 18.5% | half-life [19]: 0.34 h | GI50 (HCT-116 [1]): 7.04 µM | half-life [20]: 0.0495 h | half-life [21]: 2.81 h | microsomal CLint [22]: 14.7 µL/min/mg | half-life [23]: 1.57 h | half-life [24]: 0.237 h | Stability [30]: Stable | Ratio [26]: 1.16 | Stability [31]: Stable | half-life [28]: > 8 h
SMILES: C#CCn1nnc2c(-c3nc(C)cs3)ncn2c1=O
GI50 at 168 h [29]: 25 µM | GI50 [2]: 8.45 µM | GI50 [3]: 7.44 µM

GI50 (HCT-116 [1]): 4.6 µM
SMILES: C#CCn1nnc2c(-c3ncc(C)s3)ncn2c1=O
GI50 [2]: 6.84 µM | GI50 [3]: 3.99 µM

GI50 (HCT-116 [1]): 16.7 µM
SMILES: C#CCn1nnc2c(-c3nc(C(=C)C)cs3)ncn2c1=O
GI50 [2]: 18.7 µM | GI50 [3]: 14.2 µM
